Data: article PMC10276036 (International Journal for Parasitology: Drugs and Drug …, 2023)

Columns and labels:
[1] = test system: epimastigotes of Trypanosoma cruzi (Y strain); assay: Activity against epimastigote stage; type: cell-based; conditions: CC50/IC50, murine macrophages vs epimastigotes
In short: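 Y-strain epimastigotes, maintained in LIT + 10% FBS at 26 °C, seeded at 10^5/well with serial dilutions of test compound and 10% alamarBlue. After 3 days (exponential growth), fluorescence was read and dying parasites were confirmed by microscopy. IC50 came from nonlinear regression. CC50 came from the J774A.1 alamarBlue assay, and SI = CC50/IC50.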

[2] = Cytotoxicity on murine cells; type: cell-based; conditions: mouse, J774A.1 macrophages
In short: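 J774A.1 macrophages, maintained in DMEM + 10% FBS at 37 °C and 5% CO2, seeded at 10^4/well and left until fully adherent. Serial dilutions of test compound were then added in RPMI 1640 instead of DMEM, whose colour disturbs alamarBlue fluorescence. After 24 h at 37 °C and 5% CO2, alamarBlue fluorescence was read.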

[3] = test system: amastigote stage of T. cruzi; assay: Activity against amastigote stage; type: cell-based, Trypanosoma cruzi; conditions: CC50/IC50, murine macrophages vs amastigotes

**Q.** For `O=C(Cn1ccnc1[N+](=O)[O-])NCc1ccccc1` [BENZ, benznidazole], which “Selectivity index (SI) against epimastigote stage” value [1] is on record?
**A.** 57.8

**Q.** And the CC50 at 24 h [2]?
**A.** 399.9 ± 1.4 µM

**Q.** What about the “Selectivity index against amastigote stage” value [3] of the same compound?
**A.** 149.8
